Test results published in ChEMBL document CHEMBL1137912, “Novel isoxazole carboxamides as growth hormone secretagogue receptor (GHS-R) antagonists” (Bioorg Med Chem Lett, 2004).

Legend:
[1] = molecular target: T1, Growth hormone secretagogue receptor type 1 (Homo sapiens, UniProt Q92847); experiment: Ability to inhibit ghrelin induced increase in intracellular [Ca2+] in CHO-K cells was determined by FLIPR assay; type: functional, cell-based
How it was run: (§1)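 Antagonist mode in CHO-K cells stably expressing human GHS-R, grown to confluency overnight. Cells were loaded with Fluo-4 AM plus probenecid in DPBS for 1–3h in the dark at room temperature, then washed. Compound was added in 0.1% BSA/4% DMSO DPBS and read for 3min. Ghrelin was then added and read a further 3min at ex 488/em 520nm. IC50 from sigmoidal fit.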

[2] = molecular target: T1, Growth hormone secretagogue receptor type 1; experiment: Ability to displace [125I]ghrelin from cloned human GHS-R expressed in CHO-K cells was determined (Kd of ghrelin is 0.4 nM); type: cell-based
[3] = molecular target: T1, Growth hormone secretagogue receptor type 1; experiment: Binding affinity to displace [125I]ghrelin from cloned human GHS-R expressed in CHO-K cells was determined (Kd of ghrelin is 0.4 nM); type: cell-based
[4] = molecular target: T1, Growth hormone secretagogue receptor type 1; experiment: Ability to inhibit ghrelin induced increase in intracellular [Ca2+] in CHO-K cells; type: functional, cell-based; how it was run: as §1
[5] = molecular target: Growth hormone secretagogue receptor type 1 (Mus musculus, UniProt Q99P50); experiment: Inhibitory concentration against mouse Growth hormone secretagogue receptor
Chain of Growth hormone secretagogue receptor type 1 (Mus musculus, UniProt Q99P50) (Q99P50 whole entry): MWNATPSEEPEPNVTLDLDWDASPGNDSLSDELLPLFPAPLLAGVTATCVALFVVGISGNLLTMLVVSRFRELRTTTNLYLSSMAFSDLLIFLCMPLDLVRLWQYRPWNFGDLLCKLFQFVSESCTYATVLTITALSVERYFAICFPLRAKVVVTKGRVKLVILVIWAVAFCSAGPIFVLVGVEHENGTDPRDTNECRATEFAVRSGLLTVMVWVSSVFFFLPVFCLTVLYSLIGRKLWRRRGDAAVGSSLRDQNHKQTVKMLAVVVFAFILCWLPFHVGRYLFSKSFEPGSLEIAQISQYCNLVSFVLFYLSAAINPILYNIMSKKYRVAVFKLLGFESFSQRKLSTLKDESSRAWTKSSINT

[6] = molecular target: Growth hormone secretagogue receptor type 1 (Rattus norvegicus, UniProt O08725); experiment: Inhibitory concentration against rat Growth hormone secretagogue receptor
Chain of Growth hormone secretagogue receptor type 1 (Rattus norvegicus, UniProt O08725) (O08725 whole entry): as the sequence (Q99P50 whole entry) above, with S30P, S249A counted along it

T1 sequence (Q92847 whole entry): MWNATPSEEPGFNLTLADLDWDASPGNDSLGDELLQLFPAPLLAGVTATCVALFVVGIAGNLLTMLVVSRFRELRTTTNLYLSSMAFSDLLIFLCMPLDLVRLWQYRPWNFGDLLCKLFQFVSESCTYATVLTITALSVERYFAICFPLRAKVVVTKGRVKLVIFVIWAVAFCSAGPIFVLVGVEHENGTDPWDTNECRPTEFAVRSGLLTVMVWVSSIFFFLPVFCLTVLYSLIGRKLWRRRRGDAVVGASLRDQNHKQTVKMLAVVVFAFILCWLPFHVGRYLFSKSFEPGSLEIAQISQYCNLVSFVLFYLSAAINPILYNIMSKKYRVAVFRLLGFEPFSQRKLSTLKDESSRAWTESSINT

Row | IC50 [1] | IC50 [2] | Structure (SMILES) | further results
1 | 19 nM | 6 nM | CCN(CC)c1ccc(NC(=O)c2c(-c3c(Cl)cccc3Cl)noc2CCC2OCCCO2)cc1 | –
2 | 180 nM | – | CCN(CC)c1ccc(NC(=O)c2c(-c3c(Cl)cccc3Cl)noc2C)cc1 | IC50 [3]: 130 nM
3 | 308 nM | 132 nM | CCN(CC)c1ccc(NC(=O)c2c(-c3c(Cl)cccc3Cl)noc2CCCO)cc1 | –
4 | 10 nM | 21 nM | CCN(CC)c1ccc(NC(=O)c2c(-c3c(Cl)cccc3Cl)noc2CCN2CCN(C)C2=O)cc1 | –
5 | – | 87 nM | CCN(CC)[C@H]1CC[C@H](NC(=O)c2c(-c3c(Cl)cccc3Cl)noc2CCC2OCCCO2)CC1 | IC50 [4]: 3 nM
6 | 115 nM | 110 nM | CCN(CC)c1ccc(NC(=O)c2c(-c3c(Cl)cccc3Cl)noc2CCOC)cc1 | –
7 | 190 nM | 139 nM | CCN(CC)[C@H]1CC[C@H](NC(=O)c2c(-c3c(Cl)cccc3Cl)noc2CCN2CCCCC2=O)CC1 | –
8 | 57 nM | 57 nM | CCN(CC)c1ccc(NC(=O)c2c(-c3c(Cl)cccc3Cl)noc2CCC2CCCO2)cc1 (configuration not stated) | –
9 | 564 nM | 162 nM | CCN(CC)c1ccc(NC(=O)c2c(-c3c(Cl)cccc3Cl)noc2CCc2cccc3c2OCO3)cc1 | –
10 | 18 nM | 18 nM | CCN(CC)c1ccc(NC(=O)c2c(-c3c(Cl)cccc3Cl)noc2CCN2CCCC2=O)cc1 | –
11 | 102 nM | 39 nM | CCN(CC)c1ccc(NC(=O)c2c(-c3c(Cl)cccc3Cl)noc2CCC2CCCCO2)cc1 (configuration not stated) | –
12 | 861 nM | 150 nM | CCN(CC)c1ccc(NC(=O)c2c(-c3c(Cl)cccc3Cl)noc2C(C)C)cc1 | –
13 | 146 nM | 29 nM | CCN(CC)c1ccc(NC(=O)c2c(-c3c(Cl)cccc3Cl)noc2CCC2CCOCC2)cc1 | –
14 | 492 nM | 131 nM | CCCc1onc(-c2c(Cl)cccc2Cl)c1C(=O)Nc1ccc(N(CC)CC)cc1 | –
15 | 98 nM | 122 nM | CCN(CC)c1ccc(NC(=O)c2c(-c3c(Cl)cccc3Cl)noc2CN2CCCC2=O)cc1 | –
16 | 103 nM | 194 nM | CCN(CC)[C@H]1CC[C@H](NC(=O)c2c(-c3c(Cl)cccc3Cl)noc2CCC2CCCO2)CC1 (some centres not stated) | –
17 | 319 nM | 147 nM | CCc1onc(-c2c(Cl)cccc2Cl)c1C(=O)Nc1ccc(N(CC)CC)cc1 | –
18 | 56 nM | 25 nM | CCN(CC)c1ccc(NC(=O)c2c(-c3c(Cl)cccc3Cl)noc2CCC2OCCO2)cc1 | –
19 | 8 nM | 9 nM | CCN(CC)c1ccc(NC(=O)c2c(-c3c(Cl)cccc3Cl)noc2CCN2CCCCC2=O)cc1 | –
20 | 19 nM | 34 nM | CCN(CC)c1ccc(NC(=O)c2c(-c3c(Cl)cccc3Cl)noc2CCN(C)C(C)=O)cc1 | –
21 | 54 nM | 32 nM | CCN(CC)[C@H]1CC[C@H](NC(=O)c2c(-c3c(Cl)cccc3Cl)noc2CCc2ccc3c(c2)OCO3)CC1 | IC50 [5]: 7 nM; IC50 [6]: 12 nM
22 | 15 nM | 39 nM | CCN(CC)c1ccc(NC(=O)c2c(-c3c(Cl)cccc3Cl)noc2CCN2C(=O)CCC2(C)C)cc1 | –
23 | 714 nM | 389 nM | CCN(CC)c1ccc(NC(=O)c2c(-c3c(Cl)cccc3Cl)noc2CCc2ccccc2OC)cc1 | –
24 | 57 nM | 53 nM | CCN(CC)[C@H]1CC[C@H](NC(=O)c2c(-c3c(Cl)cccc3Cl)noc2C)CC1 | –
25 | 93 nM | 47 nM | CCN(CC)c1ccc(NC(=O)c2c(-c3c(Cl)cccc3Cl)noc2CCc2ccc3c(c2)OCO3)cc1 | –
